Type in all cases: functional
Assay [1] can be described thus: Antioxidant activity assessed as nitric oxide radical scavenging activity at 0.2 ug/ml after 150 mins. In a few lines: (§1)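 Sodium nitroprusside (10 mmol) in PBS at physiological pH was incubated with sample at 25 °C for 150 min in a 3 ml reaction. Aliquots taken every 30 min were mixed 1:1 with Griess reagent (1% sulphanilamide, 0.1% naphthylethylenediamine in 2% H3PO4), and absorbance was read at 546 nm. Runs were done in triplicate, and % scavenging was calculated against the blank.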

Assay [2] is described as follows: Antioxidant activity assessed as nitric oxide radical scavenging activity at 1.2 ug/ml after 150 mins. In a few lines: as §1
A short description of assay [3]: Antioxidant activity assessed as nitric oxide radical scavenging activity at 0.1 ug/ml after 150 mins. In a few lines: as §1
Assay [4] in a line: Antioxidant activity assessed as nitric oxide radical scavenging activity at 0.6 ug/ml after 150 mins. In a few lines: as §1
The nature of assay [5]: Antioxidant activity assessed as nitric oxide radical scavenging activity at 0.8 ug/ml after 150 mins. An outline of the steps: as §1
A short description of assay [6]: Antioxidant activity assessed as nitric oxide radical scavenging activity at 0.4 ug/ml after 150 mins. In a few lines: as §1
Assay [7] is described as follows: Inhibition of nitric oxide radical scavenging activity. An outline of the steps: as §1
Assay [8] can be described thus: Antioxidant activity assessed as nitric oxide radical scavenging activity at 1.0 ug/ml after 150 mins. An outline of the steps: as §1
The test system of the next assay is Rattus norvegicus. The assay can be described thus: Antiinflammatory activity in Albino rat assessed as protection against carrageenan-induced hind paw oedema at 100 mg/kg, po after 3 hrs. In a few lines: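 Rats (150–250 g, either sex) were fasted 18 h and grouped in sixes. Compounds or standards were given orally as a suspension in 5% DMSO. After 1 h, 0.1 ml of 1% carrageenin was injected subplantar into the right hind paw. Paw volume was read by mercury plethysmometer at once and at 3 h. % protection = 100(1−Vt/Vc) versus vehicle.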
In general terms: The carrageenan paw model is a standard test of acute inflammation.

One may read the IC50 as the point on the concentration scale where inhibition reaches its midpoint. Read a high IC50 as lower potency.

In brackets after ≈: the same amount, converted by molar mass.

Turning to `O=C1O[C@H]([C@@H](O)CO)C(O)=C1O` [ASCORBIC ACID], the Activity in assay [1] worked out at 11.5%; in [2], 70.2%; in assay [3] it was 2.98%; in assay [4], 39.3%; in assay [5], 41.6%; in [6], 29.5%. Moreover, the Activity in assay [8] is 58.3%. This compound returned an IC50 in assay [7] of 0.52 µg/mL (≈ 2.95 µM).

With `Cc1cccc(Nc2ccccc2C(=O)O)c1C` [MEFENAMIC ACID], the Activity in the assay on Rattus norvegicus amounted to 39%.
